Experimental data published in ChEMBL document CHEMBL1649115, “Enhanced susceptibility to antifungal oligopeptides in yeast strains overexpressing ABC multidrug efflux pumps” (Antimicrob Agents Chemother, 2008).
≈ marks a conversion by molar mass, not a printed value. Non-standard residues stand in square brackets, D forms with d. Residues, ends and D or L forms follow the SMILES beside them. Phe(3-F) = N[C@@H](Cc1cccc(F)c1)C(=O)O

Key:
[1] = tested on: Candida albicans; assay: Antifungal activity against fluconazole resistant Candida albicans isolate Gu5 overexpressing CDR1 and CDR2 in RPMI-1640 buffered medium after 24 hrs by microdilution method; assay type: functional; conditions: isolate Gu5, 24 h
How it was run: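 C. albicans cells were grown in 2% glucose, 1% yeast extract, 1% Bacto peptone medium before testing. CARE-2 fingerprinting confirmed that each pair is a single strain.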

[2] = tested on: Candida albicans; assay: Antifungal activity against fluconazole sensitive Candida albicans isolate B3 in RPMI-1640 buffered medium after 24 hrs by microdilution method; assay type: functional; conditions: Candida albicans, isolate B3, 24 h; read-out: MIC
How it was run: (§1)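 C. albicans cells were grown in 2% glucose, 1% yeast extract, 1% Bacto peptone medium before testing. […] CARE-2 fingerprinting confirmed that each pair is a single strain.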

[3] = tested on: Saccharomyces cerevisiae; assay: Prodrug stability in Saccharomyces cerevisiae ADCDR1 expressing Candida albicans CDR1 efflux pump assessed as compound cleavage rate measured per mg of protein; assay type: ADME, organism-based; conditions: in vivo
[4] = tested on: Saccharomyces cerevisiae; assay: Antifungal activity against Saccharomyces cerevisiae ADCDR1 expressing Candida albicans CDR1 efflux pump in YNPG-proline medium after 24 hrs by microdilution method; assay type: functional; conditions: ADCDR1, 24 h
[5] = tested on: Candida albicans; assay: Prodrug stability in fluconazole sensitive Candida albicans isolate B3 assessed as compound cleavage rate measured per mg of protein; assay type: ADME, organism-based; conditions: in vivo
[6] = tested on: Saccharomyces cerevisiae; assay: Drug uptake in Saccharomyces cerevisiae ADCDR2 expressing Candida albicans CDR2 efflux pump at 200 uM pretreated for 10 mins measured after 60 mins by fluorescamine staining; assay type: ADME, organism-based; conditions: in vivo, 1 h
[7] = tested on: Saccharomyces cerevisiae; assay: Drug uptake in Saccharomyces cerevisiae AD12345678 at 200 uM pretreated for 10 mins measured after 60 mins by fluorescamine staining; assay type: ADME, organism-based; conditions: in vivo, 1 h
[8] = tested on: Candida albicans; assay: Prodrug stability in fluconazole sensitive Candida albicans isolate Gu4 assessed as compound cleavage rate measured per mg of protein; assay type: ADME, organism-based; conditions: in vivo
How it was run: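 Oligopeptides were incubated with cell extracts of the yeast cells, and their hydrolytic enzymes cleaved them. The amino acids released were quantified by the Cd-ninhydrin method.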

[9] = tested on: Saccharomyces cerevisiae; assay: Drug uptake in Saccharomyces cerevisiae ADMDR1 expressing Candida albicans MDR1 efflux pump at 200 uM pretreated for 10 mins measured after 60 mins by fluorescamine staining; assay type: ADME, organism-based; conditions: in vivo, 1 h
[10] = tested on: Saccharomyces cerevisiae; assay: Antifungal activity against Saccharomyces cerevisiae ADCDR2 expressing Candida albicans CDR2 efflux pump in YNPG-proline medium after 24 hrs by microdilution method; assay type: functional; conditions: ADCDR2, 24 h
[11] = tested on: Saccharomyces cerevisiae; assay: Drug uptake in Saccharomyces cerevisiae ADCDR2 at 200 uM pretreated for 10 mins measured after 60 mins by fluorescamine staining in presence of fluconazole; assay type: ADME, organism-based; conditions: in vivo, 1 h
[12] = tested on: Candida albicans; assay: Antifungal activity against wild type Candida albicans 10261 in RPMI-1640 buffered medium after 24 hrs by microdilution method; assay type: functional; conditions: Candida albicans, 10261, 24 h; read-out: MIC; how it was run: as §1
[13] = tested on: Candida albicans; assay: Antifungal activity against fluconazole resistant Candida albicans isolate B4 overexpressing MDR1 in RPMI-1640 buffered medium after 24 hrs by microdilution method; assay type: functional; conditions: Candida albicans, isolate B4, 24 h; read-out: MIC; how it was run: as §1
[14] = tested on: Saccharomyces cerevisiae; assay: Drug uptake in Saccharomyces cerevisiae ADCDR1 expressing Candida albicans CDR1 efflux pump at 200 uM pretreated for 10 mins measured after 60 mins by fluorescamine staining; assay type: ADME, organism-based; conditions: in vivo, 1 h
[15] = tested on: Candida albicans; assay: Antifungal activity against fluconazole sensitive Candida albicans isolate Gu4 in RPMI-1640 buffered medium after 24 hrs by microdilution method; assay type: functional; conditions: Candida albicans, isolate Gu4, 24 h; read-out: MIC; how it was run: as §1
[16] = tested on: Saccharomyces cerevisiae; assay: Antifungal activity against Saccharomyces cerevisiae AD12345678 in YNPG-proline medium after 24 hrs by microdilution method; assay type: functional; conditions: AD12345678, 24 h
[17] = tested on: Saccharomyces cerevisiae; assay: Drug uptake in Saccharomyces cerevisiae ADCDR1 at 200 uM pretreated for 10 mins measured after 60 mins by fluorescamine staining in presence of fluconazole; assay type: ADME, organism-based; conditions: in vivo, 1 h
[18] = tested on: Saccharomyces cerevisiae; assay: Prodrug stability in wild type Saccharomyces cerevisiae ATCC 9763 assessed as compound cleavage rate measured per mg of protein; assay type: ADME, organism-based; conditions: in vivo
[19] = tested on: Saccharomyces cerevisiae; assay: Drug uptake in Saccharomyces cerevisiae ADMDR1 at 50 uM pretreated for 10 mins measured after 60 mins by fluorescamine staining in presence of fluconazole; conditions: in vivo, 1 h
[20] = tested on: Saccharomyces cerevisiae; assay: Prodrug stability in Saccharomyces cerevisiae ADCDR2 expressing Candida albicans CDR2 efflux pump assessed as compound cleavage rate measured per mg of protein; assay type: ADME, organism-based; conditions: in vivo
[21] = tested on: Saccharomyces cerevisiae; assay: Drug uptake in Saccharomyces cerevisiae AD12345678 at 200 uM pretreated for 10 mins measured after 60 mins by fluorescamine staining in presence of fluconazole; assay type: ADME, organism-based; conditions: in vivo, 1 h
[22] = tested on: Saccharomyces cerevisiae; assay: Antifungal activity against wild type Saccharomyces cerevisiae ATCC 9763 in YNPG-proline medium after 24 hrs by microdilution method; assay type: functional; conditions: ATCC 9763, 24 h
[23] = tested on: Candida albicans; assay: Prodrug stability in wild type Candida albicans 10261 assessed as compound cleavage rate measured per mg of protein; assay type: ADME, organism-based; conditions: in vivo
[24] = tested on: Saccharomyces cerevisiae; assay: Prodrug stability in Saccharomyces cerevisiae AD12345678 assessed as compound cleavage rate measured per mg of protein; assay type: ADME, organism-based; conditions: in vivo
[25] = tested on: Saccharomyces cerevisiae; assay: Antifungal activity against Saccharomyces cerevisiae ADMDR1 expressing Candida albicans MDR1 efflux pump in YNPG-proline medium after 24 hrs by microdilution method; assay type: functional; conditions: ADMDR1, 24 h
[26] = tested on: Saccharomyces cerevisiae; assay: Prodrug stability in Saccharomyces cerevisiae ADMDR1 expressing Candida albicans MDR1 efflux pump assessed as compound cleavage rate measured per mg of protein; assay type: ADME, organism-based; conditions: in vivo
[27] = tested on: Saccharomyces cerevisiae; assay: Antifungal activity against Saccharomyces cerevisiae ADCDR2 expressing Candida albicans CDR2 efflux pump in YNPG medium containing 1 mg/ml […] after 24 hrs by microdilution method; assay type: functional; conditions: ADCDR2, 24 h
[28] = tested on: Saccharomyces cerevisiae; assay: Antifungal activity against Saccharomyces cerevisiae ADCDR1 expressing Candida albicans CDR1 efflux pump in YNPG medium containing 1 mg/ml […] after 24 hrs by microdilution method; assay type: functional; conditions: ADCDR1, 24 h
[29] = tested on: Saccharomyces cerevisiae; assay: Antifungal activity against Saccharomyces cerevisiae ADMDR1 expressing Candida albicans MDR1 efflux pump in YNPG medium containing 1 mg/ml […] after 24 hrs by microdilution method; assay type: functional; conditions: ADMDR1, 24 h
[30] = tested on: Saccharomyces cerevisiae; assay: Antifungal activity against wild type Saccharomyces cerevisiae ATCC 9763 in YNPG medium containing 1 mg/ml […] after 24 hrs by microdilution method; assay type: functional; conditions: ATCC 9763, 24 h
[31] = tested on: Saccharomyces cerevisiae; assay: Antifungal activity against Saccharomyces cerevisiae AD12345678 in YNPG medium containing 1 mg/ml […] after 24 hrs by microdilution method; assay type: functional; conditions: AD12345678, 24 h

Row | SMILES | MIC [1] [µg/mL] | MIC [2] [µg/mL] | MIC [4] [µg/mL] | Stability [5] [nmol/min] | Drug uptake [6] [nmol/min/mg] | Drug uptake [7] [nmol/min/mg] | Stability [8] [nmol/min] | Drug uptake [9] [nmol/min/mg] | MIC [10] [µg/mL] | Drug uptake [11] [nmol/min/mg] | MIC [12] [µg/mL] | MIC [13] [µg/mL] | Drug uptake [14] [nmol/min/mg] | MIC [15] [µg/mL] | MIC [16] [µg/mL] | Drug uptake [17] [nmol/min/mg] | Drug uptake [19] [nmol/min/mg] | Drug uptake [21] [nmol/min/mg] | MIC [22] [µg/mL] | Stability [23] [nmol/min] | further results
1 | CC(C)C[C@H](N)C(=O)N[C@@H](Cc1cccc(F)c1)C(=O)O (H-Leu-[Phe(3-F)]-OH) | 8 (≈ 27 µM) | 64 (≈ 216 µM) | 8 (≈ 27 µM) | 20 | 2.37 | 0.79 | 20 | 0.84 | 4 (≈ 13.5 µM) | 2.23 | 64 (≈ 216 µM) | 64 (≈ 216 µM) | 1.95 | 128 (≈ 432 µM) | 256 (≈ 864 µM) | 1.82 | 0.87 | 0.79 | 256 (≈ 864 µM) | 20 | Stability [3]: 14 nmol/min; Stability [18]: 14 nmol/min; Stability [20]: 14 nmol/min; Stability [24]: 14 nmol/min; MIC [25]: 256 µg/mL (≈ 864 µM); Stability [26]: 14 nmol/min
2 | [N-]=[N+]=CC(=O)OC[C@H](N)C(=O)O [AZASERINE] | 16 (≈ 92.4 µM) | 32 (≈ 185 µM) | – | – | 1.92 | 1.75 | – | 1.7 | – | – | 16 (≈ 92.4 µM) | 32 (≈ 185 µM) | 2.15 | 16 (≈ 92.4 µM) | – | – | – | – | – | – | MIC [27]: 1 µg/mL (≈ 5.78 µM); MIC [28]: 1 µg/mL (≈ 5.78 µM); MIC [29]: 2 µg/mL (≈ 11.6 µM); MIC [30]: 2 µg/mL (≈ 11.6 µM); MIC [31]: 2 µg/mL (≈ 11.6 µM)
3 | NC(Cc1cccc(F)c1)C(=O)O (stereo not given) [M-FLUOROPHENYLALANINE] | 128 (≈ 699 µM) | 128 (≈ 699 µM) | – | – | 1.86 | 1.78 | – | 1.63 | – | – | 256 (≈ 1400 µM) | 128 (≈ 699 µM) | 2.57 | 128 (≈ 699 µM) | – | – | – | – | – | – | MIC [27]: 16 µg/mL (≈ 87.3 µM); MIC [28]: 16 µg/mL (≈ 87.3 µM); MIC [29]: 32 µg/mL (≈ 175 µM); MIC [30]: 32 µg/mL (≈ 175 µM); MIC [31]: 32 µg/mL (≈ 175 µM)
4 | C[C@@H]([C@H](N)C(=O)N[C@H](C(=O)O)[C@H]1O[C@@H](n2ccc(=O)[nH]c2=O)[C@H](O)[C@@H]1O)[C@H](O)c1ccc(O)cn1 [NIKKOMYCIN] | 4 (≈ 8.07 µM) | 8 (≈ 16.1 µM) | 16 (≈ 32.3 µM) | 0.3 | 0.97 | 0.33 | 0.3 | 0.32 | 16 (≈ 32.3 µM) | 0.88 | 32 (≈ 64.6 µM) | 8 (≈ 16.1 µM) | 1.08 | 16 (≈ 32.3 µM) | 128 (≈ 258 µM) | 0.98 | 0.34 | 0.32 | 128 (≈ 258 µM) | 0.3 | MIC [25]: 128 µg/mL (≈ 258 µM)
